Reference: ChEMBL document CHEMBL1123531, “1,2-bis(arylsulfonyl)hydrazines. 2. The influence of arylsulfonyl and aralkylsulfonyl substituents on antitumor and alkylating activity” (1986)
Several values for one entry are separate records, joined by “and”; a condition that tells them apart may be missing. Equal values may be shown once.

Tests used:
Mus musculus [1] = assay: Compound was evaluated for the antitumor activity as average change in body weight against L1210 leukemia in mice at 150 mg/kg dose; format: functional
Outline: (§1)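 CDF1 mice carrying ip L1210 ascites (10^5 cells), dosed ip daily for 6 consecutive days starting 24 h after implant, in Tween 80/isotonic saline suspension. Five mice per group. Toxicity taken as mean percent body weight change from start to end of therapy.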

[2] = Compound was evaluated for relative alkylating activity
Mus musculus [3] = species: Mus musculus; assay: Compound was evaluated for the antineoplastic activity against L1210 leukemia in mice.; format: functional
Outline: (§2)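 CDF1 mice, 10^5 L1210 ascites cells implanted ip (from 7-day donor tumors, saline-diluted). Dosed ip once daily for 6 days from 24 h post-implant, 50-150 mg/kg, as Tween 80/saline suspension. Five mice per group, vehicle-treated controls. Read-out: % T/C, mean survival of treated/control ×100.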

Mus musculus [4] = assay: Compound was evaluated for the antitumor activity as average change in body weight against L1210 leukemia in mice at 50 mg/kg dose; format: functional; outline: as §1
Mus musculus [5] = assay: Compound was evaluated for the antitumor activity against L1210 leukemia in mice at 50 mg/kg dose; format: functional
Outline: (§3)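 L1210 ascites leukemia serially passaged in CDF1 mice; 10^5 cells implanted ip. Compounds homogenized in drops of 20% aqueous Tween 80, brought to volume with isotonic saline, given ip as fine suspensions once daily for 6 consecutive days starting 24 h after implantation. Five mice per group; vehicle controls. Endpoint: % T/C = mean survival treated/control × 100; body-weight change tracked toxicity.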

Mus musculus [6] = assay: Compound was evaluated for the antitumor activity against L1210 leukemia in mice at 150 mg/kg dose; format: functional; outline: as §3
Mus musculus [7] = assay: Compound was evaluated for the antitumor activity as average change in body weight against L1210 leukemia in mice at 100 mg/kg dose; format: functional; outline: as §1
Mus musculus [8] = assay: Compound was evaluated for the antitumor activity as average change in body weight against L1210 leukemia in mice 100 mg/kg dose; format: functional; outline: as §1
Mus musculus [9] = assay: Compound was evaluated for the antitumor activity as average change in body weight against L1210 leukemia in mice 150 mg/kg dose; format: functional; outline: as §1
Mus musculus [10] = assay: (§4) Compound was evaluated for the antitumor activity against L1210 leukemia in mice at 100 mg/kg dose; format: functional; outline: as §2
Mus musculus [11] = assay: as §4; format: functional; outline: as §3; remark: listed apart in the source

| Compound | Average change in weight (Mus musculus [1]) [%] | Relative activity [2] | Max T/C (Mus musculus [3]) [%] | Average change in weight (Mus musculus [4]) [%] | T/C (Mus musculus [5]) [%] | Average change in weight (Mus musculus [7]) [%] | also measured |
| --- | --- | --- | --- | --- | --- | --- | --- |
| Cc1ccc(S(=O)(=O)N(C)NS(=O)(=O)c2ccc(Cl)cc2)cc1 | 6 | 126 | 188 | 3.7 | 188 | 10 | T/C (Mus musculus [6]): 121% |
| O=S(=O)(NNS(=O)(=O)c1ccccc1)c1ccccc1 | – | 0 | – | – | – | – | – |
| Cc1ccc(S(=O)(=O)NN(C)S(=O)(=O)c2ccc(C)cc2)cc1 | – | 100 | – | – | – | – | – |
| Cc1ccc(S(=O)(=O)N(C)NS(=O)(=O)Cc2ccccc2)cc1 | – | 136 | – | – | – | – | – |
| COc1ccc(S(=O)(=O)N(C)NS(=O)(=O)c2ccc(C)cc2)cc1 | 9.8 | 85 | 113 | 12.6 | – | 14.8 | – |
| CN(NS(=O)(=O)c1ccc(Cl)cc1)S(=O)(=O)c1ccc(Cl)cc1 | – | 190 | – | – | – | – | – |
| CN(NC(=O)c1ccccc1)C(=O)c1ccccc1 | – | 10 | 97 | – | – | – | – |
| Cc1ccc(S(=O)(=O)N(C)NS(=O)(=O)c2ccccc2)cc1 | – | 112 | 162 | 2 | 162 | – | Average change in weight (Mus musculus [8]): 5.4%; Average change in weight (Mus musculus [9]): -1.7%; Average survival time (Mus musculus [5]): 15 days |
| COc1ccc(S(=O)(=O)NN(C)S(=O)(=O)c2ccc(C)cc2)cc1 | 2.9 | 91 | 162 | 7.7 | 116 | 7.8 | Average survival time (Mus musculus [5]; 50 mg/kg): 15 days and 13.2 days; T/C (Mus musculus [6]): 143%; T/C (Mus musculus [10]): 162% |
| Cc1ccc(S(=O)(=O)NN(C)S(=O)(=O)c2ccc(Cl)cc2)cc1 | -4.6 | 163 | 141 | 5.1 | – | 5.5 | Average survival time (Mus musculus [11]): 13 days; Average survival time (Mus musculus [6]): 10 days |
